The source of these data is ChEMBL document CHEMBL3352237, “Synthesis and biological evaluation of novel peptide BF2 as an antibacterial agent against clinical isolates of vancomycin-resistant enterococci” (J Med Chem, 2014).

Values after ≈ are worked out from the molar mass of the structure shown.

Holding throughout (assay type): functional
Assay [1] concerns Enterococcus faecium. The assay can be described thus: Antibacterial activity against vancomycin-resistant Enterococcus faecium clinical isolate 147969 after overnight incubation by two-fold serial dilution method.
In assay [2] the test system is Enterococcus faecium. Description: Antibacterial activity against vancomycin-resistant Enterococcus faecium clinical isolate 23/240 after overnight incubation by two-fold serial dilution method.
Assay [3] deals with Enterococcus faecium. The assay can be described thus: Antibacterial activity against vancomycin-resistant Enterococcus faecium clinical isolate 3864 after overnight incubation by two-fold serial dilution method.
In assay [4] the test system is Enterococcus faecium. The assay can be described thus: Antibacterial activity against vancomycin-resistant Enterococcus faecium clinical isolate 16475 after overnight incubation by two-fold serial dilution method.
The subject of assay [5] is Enterococcus faecium. The assay can be described thus: Antibacterial activity against vancomycin-resistant Enterococcus faecium clinical isolate 27/221 after overnight incubation by two-fold serial dilution method.
For assay [6], the system named is Enterococcus faecium. Description: Antibacterial activity against vancomycin-resistant Enterococcus faecium clinical isolate 17301 after overnight incubation by two-fold serial dilution method.
Assay [7] relates to Enterococcus faecium. Description: Antibacterial activity against vancomycin-resistant Enterococcus faecium clinical isolate 5396 after overnight incubation by two-fold serial dilution method.
Assay [8] relates to Enterococcus faecium. Description: Antibacterial activity against vancomycin-resistant Enterococcus faecium clinical isolate 12/266 after overnight incubation by two-fold serial dilution method.
Assay [9] relates to Enterococcus faecium. Description: Antibacterial activity against vancomycin-resistant Enterococcus faecium clinical isolate 12875 after overnight incubation by two-fold serial dilution method.
Assay [10] relates to Enterococcus faecium. The assay can be described thus: Antibacterial activity against vancomycin-resistant Enterococcus faecium clinical isolate 30/48 after overnight incubation by two-fold serial dilution method.
Assay [11] deals with Enterococcus faecium. The assay can be described thus: Antibacterial activity against vancomycin-resistant Enterococcus faecium clinical isolate 6/22 after overnight incubation by two-fold serial dilution method.
Assay [12] has as its system Enterococcus faecium. Description: Antibacterial activity against vancomycin-resistant Enterococcus faecium clinical isolate 151495 after overnight incubation by two-fold serial dilution method.
Assay [13] relates to Enterococcus. Description: Antibacterial activity against Enterococcus infected in Wistar albino rat assessed as reduction in cell count at 25 mg/kg, iv after 1 hr relative to control. Also on record: scale not given: the % may be the effect or the level left. Put shortly: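 Female Wistar albino rats, 40−45 days old, 125−150 g, 5 groups of 3. Enterococci were grown to log phase in MH broth, centrifuged at 1000g for 15 min, and diluted in PBS to 4 × 10^6 CFU/mL. Rats were inoculated i.v. and treated i.v. 1 h later with 12.5, 25 or 37.5 mg/kg peptide, PBS vehicle, or linezolid 25 mg/kg. Tail-vein blood taken 1 h post-treatment was plated on blood agar, incubated overnight at 37 °C, and colonies counted.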

In assay [14] the test system is Enterococcus faecium. Description: Antibacterial activity against vancomycin-resistant Enterococcus faecium clinical isolate 13246 after overnight incubation by two-fold serial dilution method.
For assay [15], the system named is Enterococcus faecium. The assay can be described thus: Antibacterial activity against vancomycin-resistant Enterococcus faecium clinical isolate 5484 after overnight incubation by two-fold serial dilution method.
Assay [16] deals with Enterococcus faecium. The assay can be described thus: Antibacterial activity against vancomycin-resistant Enterococcus faecium clinical isolate 7/27 after overnight incubation by two-fold serial dilution method.
Assay [17] relates to Enterococcus faecium. The assay can be described thus: Antibacterial activity against vancomycin-resistant Enterococcus faecium clinical isolate 31386 after overnight incubation by two-fold serial dilution method.
Assay [18] concerns Enterococcus faecium. Description: Antibacterial activity against vancomycin-resistant Enterococcus faecium clinical isolate 29/203 after overnight incubation by two-fold serial dilution method.
Assay [19] concerns Enterococcus faecium. Description: Antibacterial activity against vancomycin-resistant Enterococcus faecium clinical isolate 18906 after overnight incubation by two-fold serial dilution method.
Assay [20] has as its system Enterococcus faecium. Description: Antibacterial activity against vancomycin-resistant Enterococcus faecium clinical isolate 10177 after overnight incubation by two-fold serial dilution method.
Assay [21] relates to Enterococcus faecium. The assay can be described thus: Antibacterial activity against vancomycin-resistant Enterococcus faecium clinical isolate 14643 after overnight incubation by two-fold serial dilution method.
Assay [22] deals with Enterococcus faecium. Description: Antibacterial activity against vancomycin-resistant Enterococcus faecium clinical isolate 28/211 after overnight incubation by two-fold serial dilution method.
The subject of assay [23] is Enterococcus faecium. The assay can be described thus: Antibacterial activity against vancomycin-resistant Enterococcus faecium clinical isolate 27/16917 after overnight incubation by two-fold serial dilution method. Particulars: isolate 27/1691.
For assay [24], the system named is Enterococcus faecium. The assay can be described thus: Antibacterial activity against vancomycin-resistant Enterococcus faecium clinical isolate 15/213 after overnight incubation by two-fold serial dilution method.
Assay [25] deals with Enterococcus faecium. Description: Antibacterial activity against vancomycin-resistant Enterococcus faecium clinical isolate 16115 after overnight incubation by two-fold serial dilution method.
Assay [26] deals with Enterococcus. Description: Antibacterial activity against vancomycin-resistant Enterococcus ATCC 51299 after overnight incubation by two-fold serial dilution method.
Assay [27] concerns Enterococcus faecium. The assay can be described thus: Antibacterial activity against vancomycin-resistant Enterococcus faecium clinical isolate 8/224 after overnight incubation by two-fold serial dilution method.
Assay [28] relates to Enterococcus faecium. Description: Antibacterial activity against vancomycin-resistant Enterococcus faecium clinical isolate 31176 after overnight incubation by two-fold serial dilution method.
The test system of assay [29] is Enterococcus. Description: Antibacterial activity against vancomycin-resistant Enterococcus ATCC 29212 after overnight incubation by two-fold serial dilution method.
Assay [30] concerns Enterococcus. Description: Antibacterial activity against vancomycin-resistant Enterococcus ATCC 51299 by checkerboard titration method in presence of vancomycin.
The subject of assay [31] is Enterococcus. The assay can be described thus: Antibacterial activity against vancomycin-resistant Enterococcus ATCC 29212 by checkerboard titration method in presence of linezolid.
The subject of assay [32] is Enterococcus. The assay can be described thus: Antibacterial activity against vancomycin-resistant Enterococcus ATCC 29212 by checkerboard titration method in presence of vancomycin.
Assay [33] has as its system Enterococcus. The assay can be described thus: Antibacterial activity against vancomycin-resistant Enterococcus ATCC 51299 by checkerboard titration method in presence of linezolid.

`CC(=O)NC[C@H]1CN(c2ccc(N3CCOCC3)c(F)c2)C(=O)O1` [LINEZOLID]: the minimum inhibitory concentration (MIC) – broadly, the least concentration at which growth counts as inhibited – came to 1 µg/mL (≈ 2.96 µM) against Enterococcus faecium [1]; 1 µg/mL (≈ 2.96 µM) against Enterococcus faecium [2]; 2 µg/mL (≈ 5.93 µM) in the assay with Enterococcus faecium [3]; 1 µg/mL (≈ 2.96 µM) against Enterococcus faecium [4]; 1 µg/mL (≈ 2.96 µM) against Enterococcus faecium [5]; 1 µg/mL (≈ 2.96 µM) against Enterococcus faecium [6]. In addition, the MIC with Enterococcus faecium [7] worked out at 1 µg/mL (≈ 2.96 µM); with Enterococcus faecium [8] it was 2 µg/mL (≈ 5.93 µM); in the assay with Enterococcus faecium [9], 1 µg/mL (≈ 2.96 µM); against Enterococcus faecium [10], 2 µg/mL (≈ 5.93 µM); in the assay on Enterococcus faecium [11] it was 1 µg/mL (≈ 2.96 µM); against Enterococcus faecium [12], 1 µg/mL (≈ 2.96 µM). Also, the MIC turned out to be 2 µg/mL (≈ 5.93 µM) with Enterococcus faecium [14]; 1 µg/mL (≈ 2.96 µM) with Enterococcus faecium [15]; 2 µg/mL (≈ 5.93 µM) against Enterococcus faecium [16]; 2 µg/mL (≈ 5.93 µM) in the assay on Enterococcus faecium [17]; 1 µg/mL (≈ 2.96 µM) against Enterococcus faecium [18]; 2 µg/mL (≈ 5.93 µM) against Enterococcus faecium [19]. In addition, the MIC amounted to 1 µg/mL (≈ 2.96 µM) in the assay with Enterococcus faecium [20]; 2 µg/mL (≈ 5.93 µM) against Enterococcus faecium [21]; 2 µg/mL (≈ 5.93 µM) in the assay on Enterococcus faecium [22]; 1 µg/mL (≈ 2.96 µM) in the assay with Enterococcus faecium [23]; 1 µg/mL (≈ 2.96 µM) against Enterococcus faecium [24]; 1 µg/mL (≈ 2.96 µM) with Enterococcus faecium [25]. Moreover, the MIC in the assay on Enterococcus [26] was found to be 2 µg/mL (≈ 5.93 µM); in the assay on Enterococcus faecium [27] it was 1 µg/mL (≈ 2.96 µM); with Enterococcus faecium [28], 1 µg/mL (≈ 2.96 µM); in the assay with Enterococcus [29] it was 1 µg/mL (≈ 2.96 µM). Besides, the Activity in the assay with Enterococcus [13] is given as 93.8%.

For the compound H-FLPLIGRVLSGIL-NH2 [TEMPORIN A], the “fractional inhibitory concentration index (FICI)” value in the assay with Enterococcus [30] was found to be 1.5; in the assay on Enterococcus [31], 0.75; in the assay on Enterococcus [32], 1.25; in the assay on Enterococcus [33] it was 0.75.
